How the values were obtained:
[1] = Permeability of compound in 5% DMSO after 7 hrs by PAMPA; format: ADME; conditions: read-out: permeability
K562 = experiment: Antiproliferative activity against human K562 cells assessed as reduction in cell viability by measuring ATP level incubated for 3 days by Celltiter-Glo assay; format: functional, cell-based; conditions: K562, 72 h
Summary of the method: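 K562 cells grown in RPMI 1640 with 50 mM HEPES and 10% FBS at 37 °C in 5% CO2, then plated at 20 000 cells per well. Compounds were log-serially diluted in DMSO, then in RPMI, to final concentrations of 10 000 nM to 0.01 nM. Cells were exposed for 3 days, and total intracellular ATP was read by CellTiter-Glo. IC50 is the geometric mean of at least two duplicate runs.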

DLD-1 [2] = experiment: cells; conditions: Homo sapiens
DLD-1 [3] = experiment: cells; conditions: Homo sapiens; remark: listed apart in the source
[4] = molecular target: T1, Nicotinamide phosphoribosyltransferase (Homo sapiens, UniProt P43490); experiment: Displacement of fluorescent labelled OG488 from human full length FLAG-tagged NAMPT (1 to 491 residues) expressed in HEK293-6E cells in absence of PRPP by TR-FRET assay; format: cell-based
T1 sequence (P43490 whole entry, the tested form may be a part): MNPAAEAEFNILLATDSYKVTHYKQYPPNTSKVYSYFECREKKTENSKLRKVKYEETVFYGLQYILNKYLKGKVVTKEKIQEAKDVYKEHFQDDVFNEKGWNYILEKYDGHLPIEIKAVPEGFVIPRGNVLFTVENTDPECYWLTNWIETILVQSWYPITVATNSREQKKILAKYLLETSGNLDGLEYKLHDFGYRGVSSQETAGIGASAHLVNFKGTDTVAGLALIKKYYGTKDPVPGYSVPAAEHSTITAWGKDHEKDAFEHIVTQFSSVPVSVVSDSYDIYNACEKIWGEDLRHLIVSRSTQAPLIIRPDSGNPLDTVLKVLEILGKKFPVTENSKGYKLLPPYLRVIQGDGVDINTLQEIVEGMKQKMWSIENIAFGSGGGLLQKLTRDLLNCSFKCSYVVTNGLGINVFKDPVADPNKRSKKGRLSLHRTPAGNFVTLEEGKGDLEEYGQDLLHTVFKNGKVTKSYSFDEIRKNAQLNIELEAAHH

[5] = molecular target: T1, Nicotinamide phosphoribosyltransferase; experiment: Displacement of fluorescent labelled OG488 from human full length FLAG-tagged NAMPT (1 to 491 residues) expressed in HEK293-6E cells in presence of PRPP by TR-FRET assay; format: cell-based
PC-3 = experiment: Antiproliferative activity against human PC3 cells assessed as reduction in cell viability by Celltiter-Glo assay; format: functional, cell-based
Summary of the method: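 PC3 cells from ATCC, authenticated by STR analysis. Viability was read by CellTiter-Glo, and cell EC50 is the geometric mean of at least two duplicate runs.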

[6] = molecular target: T2, Beta-2 adrenergic receptor (Homo sapiens, UniProt P07550); experiment: Displacement of [3H](-)CGP 12177 from human recombinant beta2 adrenoceptor after 120 mins by scintillation counting method
Target sequence in this assay (P07550 whole entry): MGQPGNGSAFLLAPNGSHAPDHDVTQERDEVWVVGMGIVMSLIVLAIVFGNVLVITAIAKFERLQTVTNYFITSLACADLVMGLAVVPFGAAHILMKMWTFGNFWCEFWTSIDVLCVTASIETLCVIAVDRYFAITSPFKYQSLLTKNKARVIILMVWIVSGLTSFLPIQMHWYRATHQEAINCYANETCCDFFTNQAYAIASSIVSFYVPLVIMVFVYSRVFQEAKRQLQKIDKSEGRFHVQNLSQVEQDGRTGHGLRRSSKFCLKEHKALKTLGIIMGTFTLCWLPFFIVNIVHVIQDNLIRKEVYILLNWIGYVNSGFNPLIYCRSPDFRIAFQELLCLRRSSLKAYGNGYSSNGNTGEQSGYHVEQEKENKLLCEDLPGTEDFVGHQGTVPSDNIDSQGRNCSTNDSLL

[7] = molecular target: T3, 5-hydroxytryptamine receptor 1A (Homo sapiens, UniProt P08908); experiment: Displacement of [3H]-OH-DPAT from human recombinant 5-HT1A receptor measured after 60 mins by scintillation counter method
T3 sequence (P08908 whole entry): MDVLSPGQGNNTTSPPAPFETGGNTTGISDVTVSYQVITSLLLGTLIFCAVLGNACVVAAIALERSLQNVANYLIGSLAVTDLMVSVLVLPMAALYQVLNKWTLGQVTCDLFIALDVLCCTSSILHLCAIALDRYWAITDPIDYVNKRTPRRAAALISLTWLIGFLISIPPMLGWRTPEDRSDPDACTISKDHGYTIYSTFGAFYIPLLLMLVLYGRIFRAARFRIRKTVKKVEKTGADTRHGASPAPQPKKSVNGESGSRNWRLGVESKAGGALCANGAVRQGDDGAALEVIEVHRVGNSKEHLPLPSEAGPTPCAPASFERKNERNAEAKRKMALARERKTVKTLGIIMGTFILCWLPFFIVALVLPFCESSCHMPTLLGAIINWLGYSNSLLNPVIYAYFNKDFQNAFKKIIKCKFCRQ

[8] = molecular target: T2, Beta-2 adrenergic receptor; experiment: Displacement of [3H](-)CGP 12177 from human recombinant beta2 adrenoceptor after 120 mins by scintillation counting method relative to parent compound
Target sequence in this assay (P07550 whole entry, looked up): as the sequence (P07550 whole entry) above

[9] = molecular target: T4, 5-hydroxytryptamine receptor 1A (Homo sapiens) (UniProt P08908); experiment: Displacement of [3H]-OH-DPAT from human recombinant 5-HT1A receptor measured after 60 mins by scintillation counter method relative to parent compound
T4 sequence (whole entry): T3 sequence (P08908 whole entry)

[10] = molecular target: T3, 5-hydroxytryptamine receptor 1A; experiment: Antagonist activity at human 5HT1A expressed in BAF3 cells by fluorimetry analysis; format: cell-based
[11] = molecular target: T2, Beta-2 adrenergic receptor; experiment: Antagonist activity at human recombinant beta2 adrenoreceptor expressed in CHOK1 cells incubated for 30 mins by HTRF; format: cell-based
Target sequence in this assay (P07550 whole entry): as the sequence (P07550 whole entry) above

[12] = molecular target: T2, Beta-2 adrenergic receptor; experiment: Antagonist activity at human recombinant beta2 adrenoreceptor expressed in CHOK1 cells incubated for 30 mins by HTRF relative to parent compound; format: cell-based
Target sequence in this assay (P07550 whole entry, looked up): as the sequence (P07550 whole entry) above

Question: Which Papp at 7 h [1] does the source give for Cc1nc(Nc2ncc(C(=O)Nc3c(C)cccc3Cl)s2)cc(N2CCN(CCO)CC2)n1.O [DASATINIB] here?
Answer: 1.49 ×10⁻⁶ cm/s

Question: And the IC50 (K562)?
Answer: 0.638 nM

Question: What does the source list for Cc1nc(Nc2ncc(C(=O)Nc3c(C)cccc3Cl)s2)cc(N2CCN(CCOCCOCCNC(=O)OC(C)(C)C)CC2)n1?
Answer: Papp at 7 h [1]: 0.0065 ×10⁻⁶ cm/s; IC50 (K562): 1.64 nM

Question: For O=C(CS(=O)(=O)O)NCCOCCOCC(=O)N1CCN(C(=O)c2cc(Cc3n[nH]c(=O)c4ccccc34)ccc2F)CC1, which EC50 (DLD-1 [2]) is on record?
Answer: 53000 nM

Question: What about the EC50 (DLD-1 [3]) of the same compound?
Answer: 1100 nM

Question: Which EC50 (DLD-1 [2]) does the source give for CC1(CCCCCC(=O)NCCOCCOCC(=O)N2CCN(C(=O)c3cc(Cc4n[nH]c(=O)c5ccccc45)ccc3F)CC2)C(/C=C/C=C/C=C2/N(CCCS(=O)(=O)O)c3ccc(S(=O)(=O)O)cc3C2(C)C)=[N+](CCCS(=O)(=O)[O-])c2ccc(S(=O)(=O)O)cc21 (stereo not drawn) here?
Answer: 70000 nM

Question: And the EC50 (DLD-1 [3])?
Answer: 600 nM

Question: With CC(C)(C)OC(=O)NCCOCCOCC(=O)N1CCN(C(=O)c2cc(Cc3n[nH]c(=O)c4ccccc34)ccc2F)CC1 as the compound, how does the EC50 (DLD-1 [2]) read?
Answer: > 100000 nM

Question: What about the EC50 (DLD-1 [3]) of the same compound?
Answer: 700 nM

Question: For CC1(CCCCCC(=O)NCCOCCOCC(=O)NCc2cccc(C(=O)N3CCC(CCCCNC(=O)/C=C/c4cccnc4)CC3)c2)C(/C=C/C=C/C=C2/N(CCCS(=O)(=O)O)c3ccc(S(=O)(=O)O)cc3C2(C)C)=[N+](CCCS(=O)(=O)[O-])c2ccc(S(=O)(=O)O)cc21 (stereo not drawn), which Ki [4] is on record?
Answer: 141 nM

Question: What about the Ki [5] of the same compound?
Answer: 1.3 nM

Question: What about the IC50 (PC-3) of the same compound?
Answer: 197 nM

Question: For CC(C)NCC(O)COc1ccccc1CCCSCC(=O)NCCOCCOCCNC(=O)CCCCCC1(C)C(/C=C/C=C/C=C2/N(CCCS(=O)(=O)O)c3ccc(S(=O)(=O)O)cc3C2(C)C)=[N+](CCCS(=O)(=O)[O-])c2ccc(S(=O)(=O)O)cc21 (stereo not drawn), which Ki [6] is on record?
Answer: 26 nM

Question: What about the Ki [7] of the same compound?
Answer: 925 nM

Question: And the fold change (FC) [8]?
Answer: 1.73

Question: What about the fold change (FC) [9] of the same compound?
Answer: 18.9

Question: And the IC50 [10]?
Answer: > 10000 nM

Question: And the IC50 [11]?
Answer: 96 nM

Question: And the fold change (FC) [12]?
Answer: 1.33

Question: What does the source list for Cc1nc(Nc2ncc(C(=O)Nc3c(C)cccc3Cl)s2)cc(N2CCN(CCOCCOCCNC(=O)CS(=O)(=O)O)CC2)n1?
Answer: Papp at 7 h [1]: 0.0274 ×10⁻⁶ cm/s; IC50 (K562): 120 nM

Question: What does the source list for CC(C)NCC(O)COc1ccccc1CCCSCC(=O)NCCOCCOCCNC(=O)C1C(C(=O)O)C(C(=O)O)C1C(=O)O (stereo not drawn)?
Answer: Ki [6]: 78.6 nM; Ki [7]: 1720 nM; fold change (FC) [8]: 24.6; fold change (FC) [9]: 35.2; IC50 [10]: > 10000 nM; IC50 [11]: 380 nM; fold change (FC) [12]: 5.27

Question: For COC(=O)CSCCCc1ccccc1OCC(O)CNC(C)C (stereo not drawn), which Papp at 7 h [1] is on record?
Answer: 0.0436 ×10⁻⁶ cm/s

Question: And the Ki [6]?
Answer: 15 nM

Question: And the Ki [7]?
Answer: 56.1 nM

Question: And the fold change (FC) [8]?
Answer: 1

Question: What about the fold change (FC) [9] of the same compound?
Answer: 1

Question: What about the IC50 [10] of the same compound?
Answer: 2900 nM

Question: And the IC50 [11]?
Answer: 72 nM

Question: And the fold change (FC) [12]?
Answer: 1

Question: What does the source list for Cc1nc(Nc2ncc(C(=O)Nc3c(C)cccc3Cl)s2)cc(N2CCN(CCOCCOCCNC(=O)C3C(C(=O)O)C(C(=O)O)C3C(=O)O)CC2)n1 (stereo not drawn)?
Answer: Papp at 7 h [1]: 0.0122 ×10⁻⁶ cm/s; IC50 (K562): 183 nM

Question: Which results are given for O=C(c1cc(Cc2n[nH]c(=O)c3ccccc23)ccc1F)N1CCNCC1?
Answer: Papp at 7 h [1]: 0.081 ×10⁻⁶ cm/s; EC50 (DLD-1 [2]): > 100000 nM; EC50 (DLD-1 [3]): 200 nM

Question: For C=CCc1ccccc1OCC(O)CNCCOCCOCCOCCOCCNC(=O)OC(C)(C)C (stereo not drawn), which Ki [6] is on record?
Answer: 3.7 nM

Question: What about the Ki [7] of the same compound?
Answer: 24.1 nM

Question: What about the fold change (FC) [8] of the same compound?
Answer: 7.4

Question: What about the fold change (FC) [9] of the same compound?
Answer: 1.12

Question: What about the IC50 [10] of the same compound?
Answer: > 1000 nM

Question: What about the IC50 [11] of the same compound?
Answer: 6.9 nM

Question: What about the fold change (FC) [12] of the same compound?
Answer: 2.09

Question: Which Papp at 7 h [1] does the source give for O=C(/C=C/c1cccnc1)NCCCCC1CCN(C(=O)c2ccccc2)CC1 [DAPORINAD] here?
Answer: 39.5 ×10⁻⁶ cm/s

Question: And the IC50 (PC-3)?
Answer: 6 nM

Question: For Cc1nc(Nc2ncc(C(=O)Nc3c(C)cccc3Cl)s2)cc(N2CCN(CCOCCOCCNC(=O)CCCCCC3(C)C(/C=C/C=C/C=C4/N(CCCS(=O)(=O)O)c5ccc(S(=O)(=O)O)cc5C4(C)C)=[N+](CCCS(=O)(=O)[O-])c4ccc(S(=O)(=O)O)cc43)CC2)n1 (stereo not drawn), which IC50 (K562) is on record?
Answer: 29.1 nM

Question: For O=C(c1cc(Cc2n[nH]c(=O)c3ccccc23)ccc1F)N1CCN(C(=O)C2CC2)CC1 [OLAPARIB], which Papp at 7 h [1] is on record?
Answer: 3.37 ×10⁻⁶ cm/s

Question: And the EC50 (DLD-1 [2])?
Answer: 19000 nM

Question: What about the EC50 (DLD-1 [3]) of the same compound?
Answer: 100 nM

Question: For C=CCc1ccccc1OCC(O)CNCCOCCOCCOCCOCCNC(=O)C1C(C(=O)O)C(C(=O)O)C1C(=O)O (stereo not drawn), which Papp at 7 h [1] is on record?
Answer: 0.0012 ×10⁻⁶ cm/s

Question: And the Ki [6]?
Answer: 512 nM

Question: And the Ki [7]?
Answer: 1780 nM

Question: And the fold change (FC) [8]?
Answer: 1024

Question: What about the fold change (FC) [9] of the same compound?
Answer: 82.4

Question: What about the IC50 [10] of the same compound?
Answer: > 1000 nM

Question: What about the IC50 [11] of the same compound?
Answer: > 1000 nM

Question: And the fold change (FC) [12]?
Answer: 303
